Key:
[1] = biological target: T1, GABA-A receptor; alpha-3/beta-3/gamma-2 (Homo sapiens, UniProt P18507+P28472+P34903); assay: Displacement of [3H]flumazenil human recombinant alpha3beta3gamma2 GABA(A) receptor expressed in HEK293 cells after 30 mins by glass fiber filtration assay; assay type: cell-based; conditions: in the assay text read “after 40 mins” for “after 30 mins”
T1 sequence (P18507 whole entry): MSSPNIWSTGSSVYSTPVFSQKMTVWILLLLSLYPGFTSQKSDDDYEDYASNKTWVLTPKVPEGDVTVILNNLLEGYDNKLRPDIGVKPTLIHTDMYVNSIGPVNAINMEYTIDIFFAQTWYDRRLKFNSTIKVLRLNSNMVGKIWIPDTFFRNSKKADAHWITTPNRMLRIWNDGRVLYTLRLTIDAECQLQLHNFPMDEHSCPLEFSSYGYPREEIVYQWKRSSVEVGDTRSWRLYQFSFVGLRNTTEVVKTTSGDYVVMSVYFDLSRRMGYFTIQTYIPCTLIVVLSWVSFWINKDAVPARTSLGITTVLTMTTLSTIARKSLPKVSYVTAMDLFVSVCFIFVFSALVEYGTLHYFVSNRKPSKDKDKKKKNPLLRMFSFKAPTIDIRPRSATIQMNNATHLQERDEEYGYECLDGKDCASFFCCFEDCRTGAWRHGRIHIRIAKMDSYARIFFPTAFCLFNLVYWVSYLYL
T1 sequence (P28472 whole entry): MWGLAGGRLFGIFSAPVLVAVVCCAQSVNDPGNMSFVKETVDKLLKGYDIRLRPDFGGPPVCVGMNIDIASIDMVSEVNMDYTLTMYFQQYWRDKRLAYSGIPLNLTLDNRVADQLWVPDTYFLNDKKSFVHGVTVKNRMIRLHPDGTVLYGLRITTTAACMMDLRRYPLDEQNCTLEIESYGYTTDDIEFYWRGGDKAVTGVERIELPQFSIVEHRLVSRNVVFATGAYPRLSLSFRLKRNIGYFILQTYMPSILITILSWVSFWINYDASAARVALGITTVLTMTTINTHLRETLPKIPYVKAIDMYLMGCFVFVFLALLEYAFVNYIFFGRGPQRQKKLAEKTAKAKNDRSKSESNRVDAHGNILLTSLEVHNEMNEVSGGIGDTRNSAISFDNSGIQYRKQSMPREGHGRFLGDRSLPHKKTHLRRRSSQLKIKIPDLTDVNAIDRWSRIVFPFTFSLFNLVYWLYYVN
T1 sequence (P34903 whole entry): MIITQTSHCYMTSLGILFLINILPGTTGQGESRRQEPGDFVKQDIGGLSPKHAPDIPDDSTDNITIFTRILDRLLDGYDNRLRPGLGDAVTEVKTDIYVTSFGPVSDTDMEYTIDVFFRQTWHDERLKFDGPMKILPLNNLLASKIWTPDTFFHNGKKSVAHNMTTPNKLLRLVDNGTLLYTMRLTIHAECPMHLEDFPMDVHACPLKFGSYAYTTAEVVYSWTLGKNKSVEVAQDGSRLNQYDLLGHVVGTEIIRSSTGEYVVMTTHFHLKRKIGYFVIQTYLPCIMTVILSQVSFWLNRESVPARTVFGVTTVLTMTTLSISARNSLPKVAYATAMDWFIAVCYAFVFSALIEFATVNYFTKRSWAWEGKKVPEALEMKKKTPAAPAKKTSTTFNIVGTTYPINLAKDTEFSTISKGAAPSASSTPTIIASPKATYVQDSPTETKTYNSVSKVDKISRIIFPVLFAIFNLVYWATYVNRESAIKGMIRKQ
How it was run: (§1)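 HEK cell membranes carrying human receptors in 50 mM Tris–citrate pH 7.1 with 1 nM final [3H]flumazenil, incubated 40 min on ice (0–4 °C). Filtered on GF/C and washed with ice-cold buffer. Clonazepam 1 µM final defined nonspecific binding. IC50 from 4–6 test concentrations, converted by Ki = IC50/(1+L/KD). Mean ± SD of three determinations.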

[2] = biological target: T2, GABA-A receptor; alpha-2/beta-3/gamma-2 (Homo sapiens, UniProt P18507+P28472+P47869); assay: Displacement of [3H]flumazenil human recombinant alpha2beta3gamma2 GABA(A) receptor expressed in HEK293 cells after 30 mins by glass fiber filtration assay; assay type: cell-based; conditions: in the assay text read “after 40 mins” for “after 30 mins”; how it was run: as §1
T2 sequence (P18507 whole entry): T1 sequence (P18507 whole entry)
T2 sequence (P28472 whole entry): T1 sequence (P28472 whole entry)
T2 sequence (P47869 whole entry): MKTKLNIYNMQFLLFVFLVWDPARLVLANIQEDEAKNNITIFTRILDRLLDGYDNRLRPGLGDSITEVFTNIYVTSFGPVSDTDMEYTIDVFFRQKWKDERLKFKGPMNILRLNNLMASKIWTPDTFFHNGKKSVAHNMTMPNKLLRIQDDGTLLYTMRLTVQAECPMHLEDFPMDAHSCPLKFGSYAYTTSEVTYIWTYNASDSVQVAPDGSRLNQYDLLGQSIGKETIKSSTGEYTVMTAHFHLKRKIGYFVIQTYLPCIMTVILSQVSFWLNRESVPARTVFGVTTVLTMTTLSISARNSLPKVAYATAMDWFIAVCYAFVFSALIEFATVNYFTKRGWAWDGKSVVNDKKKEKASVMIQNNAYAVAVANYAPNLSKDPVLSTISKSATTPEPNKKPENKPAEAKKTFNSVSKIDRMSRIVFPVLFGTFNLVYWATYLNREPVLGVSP

[3] = biological target: T3, GABA-A receptor; alpha-1/beta-3/gamma-2 (Homo sapiens, UniProt P14867+P18507+P28472); assay: Displacement of [3H]flumazenil human recombinant alpha1beta3gamma2 GABA(A) receptor expressed in HEK293 cells after 30 mins by glass fiber filtration assay; assay type: cell-based; conditions: in the assay text read “after 40 mins” for “after 30 mins”; how it was run: as §1
T3 sequence (P14867 whole entry): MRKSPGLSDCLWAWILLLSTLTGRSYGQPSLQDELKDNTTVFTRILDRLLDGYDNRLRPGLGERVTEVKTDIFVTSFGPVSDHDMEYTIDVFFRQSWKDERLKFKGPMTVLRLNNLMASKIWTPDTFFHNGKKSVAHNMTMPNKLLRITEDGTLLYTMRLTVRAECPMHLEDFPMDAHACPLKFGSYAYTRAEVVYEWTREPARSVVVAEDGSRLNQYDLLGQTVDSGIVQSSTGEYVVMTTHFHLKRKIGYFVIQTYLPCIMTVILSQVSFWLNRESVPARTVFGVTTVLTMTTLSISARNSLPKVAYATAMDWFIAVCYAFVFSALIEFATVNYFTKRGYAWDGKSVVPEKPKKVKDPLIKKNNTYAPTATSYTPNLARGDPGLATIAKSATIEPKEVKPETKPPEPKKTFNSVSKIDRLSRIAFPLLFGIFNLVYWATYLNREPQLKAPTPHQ
T3 sequence (P18507 whole entry): T1 sequence (P18507 whole entry)
T3 sequence (P28472 whole entry): T1 sequence (P28472 whole entry)

[4] = Displacement of [3H]flumazenil form benzodiazepine-binding site of GABA(A) receptor in rat cortical membrane after 30 mins by glass fiber filtration assay; assay type: cell membranes; conditions: in the assay text read “after 40 mins” for “after 30 mins”
How it was run: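 Rat cortex homogenized in 30 mM Tris–HCl pH 7.4, washed by 27,000g spins, held at 37 °C for 30 min, stored at −20 °C. Membranes (1 mg original tissue/0.55 mL) in 50 mM Tris–citrate pH 7.1 with 1 nM final [3H]flumazenil, 40 min at 0–4 °C. GF/C filtration. Nonspecific binding with 1 µM clonazepam. IC50 from 4–6 concentrations; Ki = IC50/(1+L/KD).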

[5] = biological target: T4, GABA-A receptor; alpha-5/beta-3/gamma-2 (Homo sapiens, UniProt P18507+P28472+P31644); assay: Displacement of [3H]flumazenil human recombinant alpha5beta3gamma2 GABA(A) receptor expressed in HEK293 cells after 30 mins by glass fiber filtration assay; assay type: cell-based; conditions: in the assay text read “after 40 mins” for “after 30 mins”; how it was run: as §1
T4 sequence (P18507 whole entry): T1 sequence (P18507 whole entry)
T4 sequence (P28472 whole entry): T1 sequence (P28472 whole entry)
T4 sequence (P31644 whole entry): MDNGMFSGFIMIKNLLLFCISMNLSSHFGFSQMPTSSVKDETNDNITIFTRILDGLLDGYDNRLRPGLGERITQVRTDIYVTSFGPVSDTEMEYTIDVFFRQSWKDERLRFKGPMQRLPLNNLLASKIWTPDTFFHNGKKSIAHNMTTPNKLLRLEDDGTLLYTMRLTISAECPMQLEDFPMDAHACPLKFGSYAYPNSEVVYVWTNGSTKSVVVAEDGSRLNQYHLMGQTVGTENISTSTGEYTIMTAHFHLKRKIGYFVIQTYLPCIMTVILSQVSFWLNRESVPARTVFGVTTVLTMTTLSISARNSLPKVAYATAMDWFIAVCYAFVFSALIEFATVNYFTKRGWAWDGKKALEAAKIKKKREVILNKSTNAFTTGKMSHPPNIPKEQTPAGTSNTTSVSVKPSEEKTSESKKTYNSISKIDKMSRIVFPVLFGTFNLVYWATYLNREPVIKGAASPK

Homo sapiens [6] = species on record: Homo sapiens; assay: Selectivity ratio of Ki for human recombinant alpha2beta3gamma2 GABA(A) receptor to Ki for human recombinant alpha1beta3gamma2 GABA(A) receptor
How it was run: (§2)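 Ratio of the Ki at the named subtype to the Ki at α1β3γ2. Both Ki values come from [3H]flumazenil (1 nM) displacement on membranes of HEK cells with human receptors, run 40 min at 0–4 °C with GF/C filtration. Ki = IC50/(1+L/KD).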

Homo sapiens [7] = species on record: Homo sapiens; assay: Selectivity ratio of Ki for human recombinant alpha5beta3gamma2 GABA(A) receptor to Ki for human recombinant alpha1beta3gamma2 GABA(A) receptor; how it was run: as §2
Homo sapiens [8] = species on record: Homo sapiens; assay: Selectivity ratio of Ki for human recombinant alpha3beta3gamma2 GABA(A) receptor to Ki for human recombinant alpha1beta3gamma2 GABA(A) receptor; how it was run: as §2

SMILES: Cc1ccc(-n2nc3c4cc(CCc5ccccc5)ccc4[nH]c(=O)n3c2=O)cc1
- Ki [1]: 9.7 nM
- Ki [2]: 65 nM
- Ki [3]: 3.6 nM
- Ki [4]: 4 nM
- Ki [5]: 66 nM
- Ratio Ki (Homo sapiens [6]): 18

SMILES: Cc1ccc(-n2nc3c4cc(CCc5ccc(Oc6ccccc6)cc5)ccc4[nH]c(=O)n3c2=O)cc1
- Ki [4]: 123 nM

SMILES: Cc1ccc(-n2nc3c4cc(CCc5ccc(-c6ccccc6)cc5)ccc4[nH]c(=O)n3c2=O)cc1
- Ki [4]: 1570 nM

SMILES: O=c1[nH]c2ccc(Br)cc2c2nn(-c3ccccc3F)c(=O)n12
- Ki [4]: 0.2 nM

SMILES: Cc1ccc(-n2nc3c4cc(Br)ccc4[nH]c(=O)n3c2=O)cc1
- Ki [4]: 0.47 nM

SMILES: O=c1[nH]c2ccc(Br)cc2c2nn(-c3ccc(Cl)cc3)c(=O)n12
- Ki [4]: 0.6 nM

SMILES: Cc1ccc(-n2nc3c4cc(Cc5ccccc5)ccc4[nH]c(=O)n3c2=O)cc1
- Ki [4]: 1 nM

SMILES: Cc1ccc(-n2nc3c4cc(CCc5cccc(O)c5)ccc4[nH]c(=O)n3c2=O)cc1
- Ki [4]: 12.4 nM

SMILES: Cc1ccc(-n2nc3c4cc(CCc5ccsc5)ccc4[nH]c(=O)n3c2=O)cc1
- Ratio Ki (Homo sapiens [7]): 26
- Ki [1]: 0.71 nM
- Ki [2]: 1.7 nM
- Ki [3]: 0.14 nM
- Ki [4]: 0.94 nM
- Ki [5]: 3.6 nM
- Ratio Ki (Homo sapiens [8]): 5

SMILES: Cc1ccc(-n2nc3c4cc(Cc5cccc(F)c5)ccc4[nH]c(=O)n3c2=O)cc1
- Ki [4]: 2.1 nM

SMILES: Cc1ccc(-n2nc3c4cc(CCC(=O)O)ccc4[nH]c(=O)n3c2=O)cc1
- Ki [4]: 1.4 nM

SMILES: Cc1ccc(-n2nc3c4cc(CCc5ccncc5)ccc4[nH]c(=O)n3c2=O)cc1
- Ki [4]: 0.17 nM

SMILES: Cc1ccc(-n2nc3c4cc(Cc5ccsc5)ccc4[nH]c(=O)n3c2=O)cc1
- Ki [4]: 0.23 nM

SMILES: O=c1[nH]c2ccc(Br)cc2c2nn(-c3ccccc3)c(=O)n12
- Ki [4]: 0.24 nM

SMILES: Cc1ccc(-n2nc3c4cc(CCc5ccccn5)ccc4[nH]c(=O)n3c2=O)cc1
- Ki [4]: 0.53 nM

SMILES: Cc1ccc(-n2nc3c4cc(CCc5cccnc5)ccc4[nH]c(=O)n3c2=O)cc1
- Ratio Ki (Homo sapiens [7]): 13
- Ki [1]: 2.3 nM
- Ki [2]: 4.4 nM
- Ki [3]: 0.68 nM
- Ki [4]: 0.2 nM
- Ki [5]: 9.1 nM
- Ratio Ki (Homo sapiens [8]): 3

SMILES: Cc1ccc2[nH]c(=O)n3c(=O)n(-c4ccccc4)nc3c2c1
- Ki [1]: 1.3 nM
- Ki [2]: 1 nM
- Ki [3]: 0.43 nM
- Ki [4]: 0.62 nM
- Ratio Ki (Homo sapiens [6]): 2

SMILES: Cc1ccc(-n2nc3c4cc(C#Cc5ccccc5)ccc4[nH]c(=O)n3c2=O)cc1
- Ki [4]: 40 nM

Source: ChEMBL document CHEMBL1641431, “Triazoloquinazolinediones as novel high affinity ligands for the benzodiazepine site of GABA(A) receptors” (Bioorg Med Chem, 2011)
